Experimental findings from ChEMBL document CHEMBL1138089, “Cell permeation of a Trypanosoma brucei aldolase inhibitor: evaluation of different enzyme-labile phosphate protecting groups” (Bioorg Med Chem Lett, 2006) are described below.

For assay [1], the system named is Trypanosoma cruzi. Nature of the assay: Inhibitory activity against Trypanosoma cruzi. It counts as functional, organism-based. A digest of the protocol: (§1)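 Parasites grown inside host macrophages in serum-containing medium, so compounds must cross the macrophage and parasite membranes; tested in vitro.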
For assay [2], the system named is MRC5. Nature of the assay: Cytotoxicity against human MRC5 cells. It is filed as functional, cell-based.
For assay [3], the system named is Trypanosoma brucei. Nature of the assay: Inhibitory activity against Trypanosoma brucei. It counts as functional, organism-based. A digest of the protocol:
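Parasites cultured free in serum-containing medium without macrophages; prodrugs tested in vitro against the cultures.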

Assay [4] relates to Plasmodium falciparum. Briefly: Inhibitory activity against Plasmodium falciparum. It counts as functional, organism-based.
The test system of assay [5] is Leishmania infantum. Briefly: Inhibitory activity against Leishmania […]. It counts as functional, organism-based. A digest of the protocol:
as §1

With `CC(=O)OCCSSCCOP(=O)(OCCSSCCOC(C)=O)Oc1ccc(O)c(C=O)c1`, the IC50 in assay [1], in assay [2], in assay [3], in assay [4] and in assay [5] was over 50 µM throughout.
For the molecule `CC(C)(C)C(=O)OCOP(=O)(OCOC(=O)C(C)(C)C)Oc1ccc(O)c(C=O)c1`, the IC50 (usually the concentration that inhibits the measured activity by half) in assay [1] is over 50 µM; in assay [2], over 50 µM; in assay [3], 20 µM; in assay [4], over 50 µM; in assay [5] it was over 50 µM.
Regarding `CC(C)(C)C(=O)SCCOP(=O)(OCCSC(=O)C(C)(C)C)Oc1ccc(O)c(C=O)c1`, the IC50 in assay [1] is 15 µM; in assay [2] it was 6 µM; in assay [3], 16 µM; in assay [4], 12 µM; in assay [5], 25 µM.
In the same order, the values of `CC(=O)Oc1ccccc1CCC(=O)OCOP(=O)(OCOC(=O)CCc1ccccc1OC(C)=O)Oc1ccc(O)c(C=O)c1` are over 50 µM, over 50 µM, over 50 µM, over 50 µM and over 50 µM.
In the same order, the values of `O=Cc1cc(OP(=O)(O)O)ccc1O` are over 50 µM, over 50 µM, over 50 µM, over 50 µM and over 50 µM.
